Assay results taken from ChEMBL document CHEMBL1649179, “Pharmacokinetics of LB80331 and LB80317 following oral administration of LB80380, a new antiviral agent for chronic hepatitis B (CHB), in healthy adult subjects, CHB patients, and mice” (Antimicrob Agents Chemother, 2009).

How the values were obtained:
Homo sapiens [1] = test: Tmax in chronic hepatitis B virus infected patient assessed as (1-((2-amino-6-hydroxy-9H-purin-9-yl)methyl)cyclopropoxy)me at 60 mg, po qd for 4 weeks by LC-MS analysis; type: ADME, organism-based; details: in vivo, 672 h
Method in brief: (§1)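 Daily oral LB80380 was given to CHB patients over 4 weeks. Blood was drawn on day 1 and at steady state (weeks 2–4), predose and 0.5–24 h postdose. Plasma LB80331 (LLOQ 5 ng/ml) and LB80317 (LLOQ 10 ng/ml) were measured by LC-MS/MS after protein-precipitation extraction. Tmax was taken by noncompartmental analysis.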

Plasma [2] = test: Half life in CD-1 mouse plasma assessed as (1-((2-amino-6-hydroxy-9H-purin-9-yl)methyl)cyclopropoxy)me at 30 mg/kg, po administered as single dose by LC-MS analysis; type: ADME, organism-based; set-up: dose 30 mg/kg, route oral; details: in vivo
Method in brief: (§2)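 Male CD-1 mice given a single oral dose in 100% PEG 400. Samples extracted with perchloric acid and neutralized with ammonium bicarbonate. One aliquot assayed for the free analyte; the other treated with calf intestinal phosphatase to give the total including di-/triphosphates. Analysis by LC-MS/MS.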

Homo sapiens [3] = test: Cmax in chronic hepatitis B virus infected patient assessed as (1-((2-amino-6-hydroxy-9H-purin-9-yl)methyl)cyclopropoxy)me at 240 mg, po qd for 4 weeks by LC-MS analysis; type: ADME, organism-based; set-up: dose 240 mg, route oral; details: in vivo, 672 h
Method in brief: (§3)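 CHB patients (HBsAg/HBeAg positive), six per cohort, oral once daily for 4 weeks. Plasma sampled at steady state (weeks 2–4), predose and at 0.5, 1, 2, 3, 4, 6, 8 and 24 h postdose. Analysis by validated LC-MS/MS after protein-precipitation extraction with a stable-isotope internal standard; LLOQ 10 ng/ml for LB80317. Noncompartmental analysis gives Cmax, AUC0-24 and terminal t1/2.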

Homo sapiens [4] = test: AUC (0 to 24 hrs) in chronic hepatitis B virus infected patient assessed as (1-((2-amino-6-hydroxy-9H-purin-9-yl)methyl)cyclopropoxy)me at 30 mg, po qd for 4 weeks by LC-MS analysis; type: ADME, organism-based, Plasma; set-up: time < 24 hr, dose 30 mg, route oral; details: in vivo; method in brief: as §3
Liver [5] = test: AUC (0 to infinity) in CD-1 mouse liver assessed as (1-((2-amino-6-hydroxy-9H-purin-9-yl)methyl)cyclopropoxy)me at 30 mg/kg, po administered as single dose by LC-MS analysis; type: ADME, organism-based; set-up: time infinity, dose 30 mg/kg, route oral; details: in vivo; method in brief: as §2
Homo sapiens [6] = test: AUC (0 to 24 hrs) in chronic hepatitis B virus infected patient assessed as (1-((2-amino-6-hydroxy-9H-purin-9-yl)methyl)cyclopropoxy)me at 120 mg, po qd for 4 weeks by LC-MS analysis; type: ADME, organism-based, Plasma; set-up: dose 120 mg, time < 24 hr, route oral; details: in vivo; method in brief: as §3
Plasma [7] = test: AUC (0 to infinity) in CD-1 mouse plasma assessed as (1-((2-amino-6-hydroxy-9H-purin-9-yl)methyl)cyclopropoxy)me at 30 mg/kg, po administered as single dose by LC-MS analysis; type: ADME, organism-based; set-up: time infinity, dose 30 mg/kg, route oral; details: in vivo; method in brief: as §2
Liver [8] = test: AUC (0 to 36 hrs) in CD-1 mouse liver assessed as (1-((2-amino-6-hydroxy-9H-purin-9-yl)methyl)cyclopropoxy)me at 30 mg/kg, po administered as single dose by LC-MS analysis; type: ADME, organism-based; set-up: time < 36 hr, dose 30 mg/kg, route oral; details: in vivo; method in brief: as §2
Plasma [9] = test: AUC (0 to 36 hrs) in CD-1 mouse plasma assessed as (1-((2-amino-6-hydroxy-9H-purin-9-yl)methyl)cyclopropoxy)me at 30 mg/kg, po administered as single dose by LC-MS analysis; type: ADME, organism-based; set-up: time < 36 hr, dose 30 mg/kg, route oral; details: in vivo; method in brief: as §2
Homo sapiens [10] = test: Tmax in chronic hepatitis B virus infected patient assessed as (1-((2-amino-6-hydroxy-9H-purin-9-yl)methyl)cyclopropoxy)me at 120 mg, po qd for 4 weeks by LC-MS analysis; type: ADME, organism-based; details: in vivo, 672 h; method in brief: as §1
Homo sapiens [11] = test: Cmax in chronic hepatitis B virus infected patient assessed as (1-((2-amino-6-hydroxy-9H-purin-9-yl)methyl)cyclopropoxy)me at 120 mg, po qd for 4 weeks by LC-MS analysis; type: ADME, organism-based; set-up: dose 120 mg, route oral; details: in vivo, 672 h; method in brief: as §3
Liver [12] = test: Cmax in CD-1 mouse liver assessed as (1-((2-amino-6-hydroxy-9H-purin-9-yl)methyl)cyclopropoxy)me at 30 mg/kg, po administered as single dose by LC-MS analysis; type: ADME, organism-based; set-up: dose 30 mg/kg, route oral; details: in vivo; method in brief: as §2
Homo sapiens [13] = test: Tmax in chronic hepatitis B virus infected patient assessed as (1-((2-amino-6-hydroxy-9H-purin-9-yl)methyl)cyclopropoxy)me at 240 mg, po qd for 4 weeks by LC-MS analysis; type: ADME, organism-based; details: in vivo, 672 h; method in brief: as §1
Liver [14] = test: Half life in CD-1 mouse liver assessed as di- and triphosphates of (1-((2-amino-6-hydroxy-9H-purin-9-yl)methyl)cyclopropoxy)me at 30 mg/kg, po administered as single dose by LC-MS analysis; type: ADME, organism-based; set-up: dose 30 mg/kg, route oral; details: in vivo; method in brief: as §2
Homo sapiens [15] = test: Half life in chronic hepatitis B virus infected patient assessed as (1-((2-amino-6-hydroxy-9H-purin-9-yl)methyl)cyclopropoxy)me at 60 mg, po qd for 4 weeks by LC-MS analysis; type: ADME, organism-based; details: in vivo, 672 h; method in brief: as §3
Homo sapiens [16] = test: Half life in chronic hepatitis B virus infected patient assessed as (1-((2-amino-6-hydroxy-9H-purin-9-yl)methyl)cyclopropoxy)me at 120 mg, po qd for 4 weeks by LC-MS analysis; type: ADME, organism-based; details: in vivo, 672 h; method in brief: as §3
Homo sapiens [17] = test: Tmax in chronic hepatitis B virus infected patient assessed as (1-((2-amino-6-hydroxy-9H-purin-9-yl)methyl)cyclopropoxy)me at 30 mg, po qd for 4 weeks by LC-MS analysis; type: ADME, organism-based; details: in vivo, 672 h; method in brief: as §1
Homo sapiens [18] = test: AUC (0 to 24 hrs) in chronic hepatitis B virus infected patient assessed as (1-((2-amino-6-hydroxy-9H-purin-9-yl)methyl)cyclopropoxy)me at 240 mg, po qd for 4 weeks by LC-MS analysis; type: ADME, organism-based, Plasma; set-up: time < 24 hr, dose 240 mg, route oral; details: in vivo; method in brief: as §3
Liver [19] = test: Tmax in CD-1 mouse liver assessed as (1-((2-amino-6-hydroxy-9H-purin-9-yl)methyl)cyclopropoxy)me at 30 mg/kg, po administered as single dose by LC-MS analysis; type: ADME, organism-based; set-up: dose 30 mg/kg, route oral; details: in vivo
Method in brief: (§4)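 Male CD-1 mice received 30 mg/kg orally in 100% PEG 400. Plasma and snap-frozen liver were taken from 3 mice per time point at 1, 2, 4, 6, 10, 24 and 36 h. Samples were extracted with perchloric acid and neutralized with ammonium bicarbonate. Free LB80331/LB80317 was measured directly by LC-MS/MS; total, including di- and triphosphates, was measured after calf intestinal phosphatase treatment.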

Homo sapiens [20] = test: Half life in chronic hepatitis B virus infected patient assessed as (1-((2-amino-6-hydroxy-9H-purin-9-yl)methyl)cyclopropoxy)me at 240 mg, po qd for 4 weeks by LC-MS analysis; type: ADME, organism-based; details: in vivo, 672 h; method in brief: as §3
Liver [21] = test: Tmax in CD-1 mouse liver assessed as di- and triphosphates of (1-((2-amino-6-hydroxy-9H-purin-9-yl)methyl)cyclopropoxy)me at 30 mg/kg, po administered as single dose by LC-MS analysis; type: ADME, organism-based; set-up: dose 30 mg/kg, route oral; details: in vivo; method in brief: as §4
Homo sapiens [22] = test: AUC (0 to 24 hrs) in chronic hepatitis B virus infected patient assessed as (1-((2-amino-6-hydroxy-9H-purin-9-yl)methyl)cyclopropoxy)me at 60 mg, po qd for 4 weeks by LC-MS analysis; type: ADME, organism-based, Plasma; set-up: time < 24 hr, dose 60 mg, route oral; details: in vivo; method in brief: as §3
Homo sapiens [23] = test: Cmax in chronic hepatitis B virus infected patient assessed as (1-((2-amino-6-hydroxy-9H-purin-9-yl)methyl)cyclopropoxy)me at 30 mg, po qd for 4 weeks by LC-MS analysis; type: ADME, organism-based; set-up: dose 30 mg, route oral; details: in vivo, 672 h; method in brief: as §3
Liver [24] = test: Half life in CD-1 mouse liver assessed as (1-((2-amino-6-hydroxy-9H-purin-9-yl)methyl)cyclopropoxy)me at 30 mg/kg, po administered as single dose by LC-MS analysis; type: ADME, organism-based; set-up: dose 30 mg/kg, route oral; details: in vivo; method in brief: as §2
Liver [25] = test: AUC (0 to infinity) in CD-1 mouse liver assessed as di- and triphosphates of (1-((2-amino-6-hydroxy-9H-purin-9-yl)methyl)cyclopropoxy)me at 30 mg/kg, po administered as single dose by LC-MS analysis; type: ADME, organism-based; set-up: time infinity, dose 30 mg/kg, route oral; details: in vivo; method in brief: as §2
Homo sapiens [26] = test: Half life in chronic hepatitis B virus infected patient assessed as (1-((2-amino-6-hydroxy-9H-purin-9-yl)methyl)cyclopropoxy)me at 30 mg, po qd for 4 weeks by LC-MS analysis; type: ADME, organism-based; details: in vivo, 672 h; method in brief: as §3
Plasma [27] = test: Cmax in CD-1 mouse plasma assessed as (1-((2-amino-6-hydroxy-9H-purin-9-yl)methyl)cyclopropoxy)me at 30 mg/kg, po administered as single dose by LC-MS analysis; type: ADME, organism-based; set-up: dose 30 mg/kg, route oral; details: in vivo; method in brief: as §2
Homo sapiens [28] = test: Cmax in chronic hepatitis B virus infected patient assessed as (1-((2-amino-6-hydroxy-9H-purin-9-yl)methyl)cyclopropoxy)me at 60 mg, po qd for 4 weeks by LC-MS analysis; type: ADME, organism-based; set-up: dose 60 mg, route oral; details: in vivo, 672 h; method in brief: as §3
Plasma [29] = test: Tmax in CD-1 mouse plasma assessed as (1-((2-amino-6-hydroxy-9H-purin-9-yl)methyl)cyclopropoxy)me at 30 mg/kg, po administered as single dose by LC-MS analysis; type: ADME, organism-based; set-up: dose 30 mg/kg, route oral; details: in vivo; method in brief: as §4
Liver [30] = test: AUC (0 to 36 hrs) in CD-1 mouse liver assessed as di- and triphosphates of (1-((2-amino-6-hydroxy-9H-purin-9-yl)methyl)cyclopropoxy)me at 30 mg/kg, po administered as single dose by LC-MS analysis; type: ADME, organism-based; set-up: time < 36 hr, dose 30 mg/kg, route oral; details: in vivo; method in brief: as §2
Liver [31] = test: Cmax in CD-1 mouse liver assessed as di- and triphosphates of (1-((2-amino-6-hydroxy-9H-purin-9-yl)methyl)cyclopropoxy)me at 30 mg/kg, po administered as single dose by LC-MS analysis; type: ADME, organism-based; set-up: dose 30 mg/kg, route oral; details: in vivo; method in brief: as §2

A Tmax (Homo sapiens [1]) of 8 h, a t1/2 (Plasma [2]) of 8.6 h and a Cmax (Homo sapiens [3]) of 75 ng/mL were found for `Nc1nc(O)c2ncn(CC3(OCP(=O)(O)O)CC3)c2n1` [LB80317] in this work. The AUC (Homo sapiens [4]) was 285 ng·h/mL, the AUC (Liver [5]) was 3353 µM·h and the AUC (Homo sapiens [6]) was 1017 ng·h/mL. The AUC (Plasma [7]) was 6 µM·h, the AUC (Liver [8]) was 3069 µM·h and the AUC (Plasma [9]) was 6 µM·h. For the same compound, the Tmax (Homo sapiens [10]) was 3 h, the Cmax (Homo sapiens [11]) was 49 ng/mL and the Cmax (Liver [12]) was 243 µM. The Tmax (Homo sapiens [13]) was 4.5 h, the t1/2 (Liver [14]) was 8.3 h and the t1/2 (Homo sapiens [15]) was 62 h. It also gave a t1/2 (Homo sapiens [16]) of 51 h, a Tmax (Homo sapiens [17]) of 6 h and an AUC (Homo sapiens [18]) of 1449 ng·h/mL. It also gave a Tmax (Liver [19]) of 1 h, a t1/2 (Homo sapiens [20]) of 45 h and a Tmax (Liver [21]) of 1 h. The AUC (Homo sapiens [22]) was 433 ng·h/mL, the Cmax (Homo sapiens [23]) was 12 ng/mL and the t1/2 (Liver [24]) was 9.9 h. It also gave an AUC (Liver [25]) of 2152 µM·h, a t1/2 (Homo sapiens [26]) of 53 h and a Cmax (Plasma [27]) of 0.6 µM. The Cmax (Homo sapiens [28]) was 21 ng/mL, the Tmax (Plasma [29]) was 4 h and the AUC (Liver [30]) was 1883 µM·h. For the same compound, the Cmax (Liver [31]) was 107 µM.
